From ChEMBL document CHEMBL2413060, “Synthesis, biological evaluation and molecular docking studies of some pyrimidine derivatives” (2013)

Assays:
Format in all cases: functional
NCI-H522 = assay: Cytotoxicity against human NCI-H522 cells assessed as growth inhibition at 10 uM; settings: read-out: GI
Outline: (§1)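 Single-dose screen on human tumour cell lines. Growth of treated cells is expressed as percent of untreated growth, plotted as a mean graph, and reported as percent growth inhibition.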

CAKI-1 = assay: Cytotoxicity against human Caki1 cells
[1] = Cytotoxicity against human EKVX cells
MDA-MB-435 = assay: Cytotoxicity against human MDA-MB-435 cells
Outline: (§2)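 Five-dose in vitro screen on the full sixty human tumour cell line panel. Three response parameters derived per cell line: GI50, TGI and LC50, given in μM.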

HCT-15 = assay: Cytotoxicity against human HCT15 cells
RPMI-8226 [2] = assay: Cytotoxicity against human RPMI8226 cells assessed as growth inhibition at 10 uM; settings: read-out: GI; outline: as §1
MDA-MB-468 = assay: Cytotoxicity against human MDA-MB-468 cells; outline: as §2
NCI-H460 = assay: Cytotoxicity against human NCI-H460 cells; outline: as §2
786-0 = assay: Cytotoxicity against human 786-0 cells
SF-295 = assay: Cytotoxicity against human SF295 cells assessed as growth inhibition at 10 uM; settings: read-out: GI; outline: as §1
NCI-H322M = assay: Cytotoxicity against human NCI-H322M cells; outline: as §2
UO-31 = assay: Cytotoxicity against human UO31 cells assessed as growth inhibition at 10 uM; settings: read-out: GI
Outline: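 Single-dose screen in a sixty-cell human tumour line panel; percent growth of treated cells relative to untreated was read and reported as percentage growth inhibition, shown as a mean graph. Compounds meeting the threshold inhibition criteria went on to five-dose testing.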

SK-OV-3 [3] = assay: Cytotoxicity against human SKOV3 cells; outline: as §2
ACHN [4] = assay: Cytotoxicity against human ACHN cells
NCI/ADR-RES = assay: Cytotoxicity against human NCI/ADR-RES cells; outline: as §2
SF-268 = assay: Cytotoxicity against human SF268 cells; outline: as §2
TK-10 = assay: Cytotoxicity against human TK10 cells
Outline: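 Five-dose in vitro screen across the full sixty-cell human tumour line panel. Three response parameters were derived from the dose-response data: GI50, TGI and LC50, expressed in μM/l.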

OVCAR-4 = assay: Cytotoxicity against human OVCAR4 cells; outline: as §2
ACHN [5] = assay: Cytotoxicity against human ACHN cells assessed as growth inhibition at 10 uM; settings: read-out: GI
RPMI-8226 [6] = assay: Cytotoxicity against human RPMI8226 cells; outline: as §2
HOP-92 = assay: Cytotoxicity against human HOP92 cells
CCRF-CEM = assay: Cytotoxicity against human CCRF-CEM cells
PC-3 = assay: Cytotoxicity against human PC3 cells assessed as growth inhibition at 10 uM; settings: read-out: GI; outline: as §1
K562 = assay: Cytotoxicity against human K562 cells
Hs-578T = assay: Cytotoxicity against human Hs578T cells assessed as growth inhibition at 10 uM; settings: read-out: GI
SN12C = assay: Cytotoxicity against human SN12C cells; outline: as §2
IGROV-1 = assay: Cytotoxicity against human IGROV1 cells assessed as growth inhibition at 10 uM; settings: read-out: GI
Malme-3M [7] = assay: Cytotoxicity against human MALME-3M cells assessed as growth inhibition at 10 uM; settings: read-out: GI
Shigella flexneri = assay: Antibacterial activity against Shigella flexneri ATCC 15391 assessed as diameter of inhibition zone at 1 mg/ml after 24 hrs by cup diffusion method (reference value: 17 mm); settings: ATCC 15391, 24 h, read-out: DIZ
KM12 = assay: Cytotoxicity against human KM12 cells
Candida albicans = assay: Antifungal activity against Candida albicans ATCC 2091 assessed as diameter of inhibition zone at 1 mg/ml after 48 hrs by cup diffusion method (reference value: 22 mm); settings: ATCC 2091, 48 h, read-out: DIZ
SW-620 = assay: Cytotoxicity against human SW620 cells; outline: as §2
HCT-116 = assay: Cytotoxicity against human HCT116 cells
Malme-3M [8] = assay: Cytotoxicity against human MALME-3M cells
HT-29 = assay: Cytotoxicity against human HT-29 cells
SK-MEL-28 = assay: Cytotoxicity against human SK-MEL-28 cells; outline: as §2
LOX IMVI = assay: Cytotoxicity against human LOXIMVI cells
SR = assay: Cytotoxicity against human SR cells; outline: as §2
BT-549 = assay: Cytotoxicity against human BT549 cells
A498 = assay: Cytotoxicity against human A498 cells
SF-539 = assay: Cytotoxicity against human SF539 cells; outline: as §2
SK-OV-3 [9] = assay: Cytotoxicity against human SKOV3 cells assessed as growth inhibition at 10 uM; settings: read-out: GI; outline: as §1
RXF 393 = assay: Cytotoxicity against human RXF393 cells assessed as growth inhibition at 10 uM; settings: read-out: GI; outline: as §1
[10] = read-out: LC50 (the source's name)

N#Cc1c(-c2ccccc2)nc(SCC2CO2)nc1N1CCOCC1 (stereo not drawn)
inhibition of growth at 10 µM (NCI-H522): 42.1% | GI50 (CAKI-1): 0.635 µM | TGI (CAKI-1): 31.4 µM | CC50 (CAKI-1; [10]): > 100 µM | GI50 [1]: 3.65 µM | TGI [1]: > 100 µM | CC50 [1, 10]: > 100 µM | GI50 (MDA-MB-435): 6.71 µM | TGI (MDA-MB-435): > 100 µM | CC50 (MDA-MB-435; [10]): > 100 µM | GI50 (HCT-15): 4.06 µM | TGI (HCT-15): > 100 µM | CC50 (HCT-15; [10]): > 100 µM | inhibition of growth at 10 µM (RPMI-8226 [2]): 52.1% | GI50 (MDA-MB-468): 4.82 µM | TGI (MDA-MB-468): > 100 µM | CC50 (MDA-MB-468; [10]): > 100 µM | GI50 (NCI-H460): 10.3 µM | TGI (NCI-H460): > 100 µM | CC50 (NCI-H460; [10]): > 100 µM | GI50 (786-0): 2.7 µM | TGI (786-0): 21.3 µM | CC50 (786-0; [10]): > 100 µM | inhibition of growth at 10 µM (SF-295): 90.9% | GI50 (NCI-H322M): 8.31 µM | TGI (NCI-H322M): > 100 µM | CC50 (NCI-H322M; [10]): > 100 µM | inhibition of growth at 10 µM (UO-31): 70.5% | GI50 (SK-OV-3 [3]): 14.1 µM | TGI (SK-OV-3 [3]): 75.2 µM | CC50 (SK-OV-3 [3]; [10]): > 100 µM | GI50 (ACHN [4]): 3.23 µM | TGI (ACHN [4]): > 100 µM | CC50 (ACHN [4]; [10]): > 100 µM | GI50 (NCI/ADR-RES): 11.8 µM | TGI (NCI/ADR-RES): > 100 µM | CC50 (NCI/ADR-RES; [10]): > 100 µM | GI50 (SF-268): 13 µM | TGI (SF-268): > 100 µM | CC50 (SF-268; [10]): > 100 µM | GI50 (TK-10): 4.63 µM | TGI (TK-10): > 100 µM | CC50 (TK-10; [10]): > 100 µM | GI50 (OVCAR-4): 85.1 µM | TGI (OVCAR-4): > 100 µM | CC50 (OVCAR-4; [10]): > 100 µM | inhibition of growth at 10 µM (ACHN [5]): 40.8% | GI50 (RPMI-8226 [6]): 14.1 µM | TGI (RPMI-8226 [6]): 91.8 µM | CC50 (RPMI-8226 [6]; [10]): > 100 µM | GI50 (HOP-92): 2.44 µM | TGI (HOP-92): 8.7 µM | CC50 (HOP-92; [10]): > 100 µM | GI50 (CCRF-CEM): > 100 µM | TGI (CCRF-CEM): > 100 µM | CC50 (CCRF-CEM; [10]): > 100 µM | inhibition of growth at 10 µM (PC-3): 63.9% | GI50 (K562): > 100 µM | TGI (K562): > 100 µM | CC50 (K562; [10]): > 100 µM | inhibition of growth at 10 µM (Hs-578T): 50% | GI50 (SN12C): 16.4 µM | TGI (SN12C): > 100 µM | CC50 (SN12C; [10]): > 100 µM | inhibition of growth at 10 µM (IGROV-1): 61.9% | inhibition of growth at 10 µM (Malme-3M [7]): 74.3% | zone of inhibition at 1000 µg/mL (Shigella flexneri): 18 mm | GI50 (KM12): 27.1 µM | TGI (KM12): > 100 µM | CC50 (KM12; [10]): > 100 µM | zone of inhibition at 1000 µg/mL (Candida albicans): 22 mm | GI50 (SW-620): 25 µM | TGI (SW-620): > 100 µM | CC50 (SW-620; [10]): > 100 µM | GI50 (HCT-116): 18.4 µM | TGI (HCT-116): > 100 µM | CC50 (HCT-116; [10]): > 100 µM | GI50 (Malme-3M [8]): 2.56 µM | TGI (Malme-3M [8]): > 100 µM | CC50 (Malme-3M [8]; [10]): > 100 µM | GI50 (HT-29): 36.8 µM | TGI (HT-29): > 100 µM | CC50 (HT-29; [10]): > 100 µM | GI50 (SK-MEL-28): 5.45 µM | TGI (SK-MEL-28): 98.3 µM | CC50 (SK-MEL-28; [10]): > 100 µM | GI50 (LOX IMVI): 6.48 µM | TGI (LOX IMVI): > 100 µM | CC50 (LOX IMVI; [10]): > 100 µM | GI50 (SR): 33.3 µM | TGI (SR): > 100 µM | CC50 (SR; [10]): > 100 µM | GI50 (BT-549): 3.22 µM | TGI (BT-549): > 100 µM | CC50 (BT-549; [10]): > 100 µM | GI50 (A498): 1.06 µM | TGI (A498): 5.28 µM | CC50 (A498; [10]): > 100 µM | GI50 (SF-539): 19.8 µM | TGI (SF-539): > 100 µM | CC50 (SF-539; [10]): > 100 µM | inhibition of growth at 10 µM (SK-OV-3 [9]): 71.9% | inhibition of growth at 10 µM (RXF 393): 68.5%
